Experiments:
Cavia porcellus [1] = assay: Antitussive activity by inhibition of irritant citric acid aerosol-induced coughing in guinea pig upon oral administration.; format: functional
Method in brief: (§1)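 Male guinea pigs (350-400 g) exposed in a box to 7.5% citric acid aerosol for 5 min, and coughs counted as the basal value. Next day, after overnight fasting, animals (6-8/dose) were gavaged with compound in water or 0.5% methyl cellulose (2 mL/kg) 1 h before re-exposure. Activity is the reduction in coughs versus the basal count. ED50 is the dose giving 50% reduction (Cochran and Snedecor).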

[2] = Acute toxicity was determined in mice upon peroral administration; format: organism-based; details: mouse, in vivo, po
Method in brief: (§2)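 Swiss mice of both sexes, groups of six, dosed by gavage at several doses up to 1000 mg/kg. Compound dissolved in water or suspended in 0.5% carboxymethyl cellulose, 10 mL/kg. Deaths recorded over 1-7 days. LD50 obtained by logit transformation.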

Cavia porcellus [3] = assay: Antitussive activity was evaluated by inhibition of irritant electrically-induced coughing in guinea pig trachea upon oral administration at 30 mg/kg; format: functional
Method in brief: (§3)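 Guinea pigs under ketamine (10 mg/kg im) and xylazine (3 mg/kg im) anaesthesia, with an electrode wrapped around the trachea about 1.5 cm above the bifurcation and an indifferent electrode on the dorsal skin. Coughs during stimulation counted as the basal value. Groups of 6-8/dose were gavaged with compound in water or 0.5% methyl cellulose (2 mL/kg). Activity is the cough reduction versus basal. ED50 is the dose giving 50% reduction.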

Cavia porcellus [4] = assay: Antitussive activity was evaluated by inhibition of irritant citric acid aerosol-induced coughing in guinea pig upon oral administration at 30 mg/kg dose; format: functional; method in brief: as §1
Cavia porcellus [5] = assay: Antitussive activity was evaluated by inhibition of irritant aerosol-induced coughing by (po) administration of 30 mg/kg in guinea pig; format: functional; method in brief: as §1
[6] = Lethality in mice following p.o. administration.; format: ADME, organism-based; details: mouse, in vivo, po; method in brief: as §2
Cavia porcellus [7] = assay: Inhibition of irritant electrically-induced coughing in guinea pig trachea following p.o. administration.; format: functional; details: po; method in brief: as §3
Cavia porcellus [8] = assay: Antitussive activity was evaluated by inhibition of irritant electrically-induced coughing by (po) administration in guinea pig; format: functional; method in brief: as §3
Cavia porcellus [9] = assay: Antitussive activity was evaluated by inhibition of irritant aerosol-induced coughing by (po) administration in guinea pig; format: functional; method in brief: as §1

COc1ccccc1OCC1SCCN1C(=O)CC(=O)O (stereo unspecified)
ED50 (Cavia porcellus [1]): 20 mg/kg
LD50 [2]: > 1000 mg/kg
inhibition in vivo at 30 mg/kg (Cavia porcellus [3]): < 20%

O=C(O)CC(=O)N1CCSC1COc1ccccc1O (stereo unspecified)
ED50 (Cavia porcellus [1]): 25 mg/kg
LD50 [2]: 1000 mg/kg

CCOC(=O)C(=O)N1CCSC1COc1ccccc1OC (stereo unspecified)
LD50 [2]: > 1000 mg/kg
inhibition in vivo at 30 mg/kg (Cavia porcellus [4]): < 20%

COc1ccccc1OCC1NCCS1 (stereo unspecified)
LD50 [2]: > 1000 mg/kg

CC(=O)SCC(=O)Oc1ccccc1CCC1SCCN1C(=O)CSC(C)=O (stereo unspecified)
inhibition in vivo at 30 mg/kg (Cavia porcellus [5]): < 20%
LD50 [6]: > 1000 mg/kg

CCOC(=O)CC(=O)N1CC[S+]([O-])C1COc1ccccc1OC (stereo unspecified)
ED50 (Cavia porcellus [7]): 28 mg/kg
ED50 (Cavia porcellus [1]): 27 mg/kg
LD50 [2]: > 1000 mg/kg

COc1ccccc1OCC1SCCN1C(=O)CNC(C)=O (stereo unspecified)
ED50 (Cavia porcellus [1]): 40 mg/kg
LD50 [2]: > 1000 mg/kg

COc1ccccc1OCC1SCCN1C(=O)/C=C/c1ccc(O)c(O)c1 (stereo unspecified)
inhibition in vivo at 30 mg/kg (Cavia porcellus [5]): < 20%
LD50 [6]: > 1000 mg/kg

COc1ccccc1OCC1SCCN1C(=O)C(C)SC(C)=O (stereo unspecified)
inhibition in vivo at 30 mg/kg (Cavia porcellus [5]): < 20%
LD50 [6]: > 1000 mg/kg

COc1ccccc1OCC1N(C(=O)C[S+](C)[O-])CC[S+]1[O-] (stereo unspecified)
LD50 [2]: > 1000 mg/kg

O=C(O)[C@@H]1CSC(COc2ccccc2O)N1 (stereo partly specified)
LD50 [2]: > 1000 mg/kg
inhibition in vivo at 30 mg/kg (Cavia porcellus [4]): < 20%

CC(=O)SCC(=O)N1CCSC1COc1ccccc1C (stereo unspecified)
inhibition in vivo at 30 mg/kg (Cavia porcellus [5]): < 20%
LD50 [6]: > 1000 mg/kg

COc1ccccc1OCC1SCCN1C(=O)Cn1ccnc1 (stereo unspecified)
ED50 (Cavia porcellus [1]): 50 mg/kg
LD50 [2]: 966 mg/kg

COc1ccccc1OCC1SCCN1C(C)=O (stereo unspecified)
ED50 (Cavia porcellus [1]): 46 mg/kg
LD50 [2]: 552 mg/kg

CCCC(=O)CC(=O)N1CCSC1COc1ccccc1OC (stereo unspecified)
ED50 (Cavia porcellus [1]): 42 mg/kg

COc1ccccc1OCC1SCCN1C(=O)C(C)(C)C (stereo unspecified)
ED50 (Cavia porcellus [7]): 24 mg/kg
LD50 [2]: > 1000 mg/kg

CCOC(=O)[C@@H]1CSC(COc2ccccc2OC)N1C(=O)CSC(C)=O (stereo partly specified)
inhibition in vivo at 30 mg/kg (Cavia porcellus [5]): < 20%
LD50 [6]: 672 mg/kg

COc1ccccc1OCC1N(C(=O)CS(C)(=O)=O)CC[S+]1[O-] (stereo unspecified)
LD50 [2]: > 1000 mg/kg

COc1ccccc1OCC1N(C(=O)CC(=O)O)CC[S+]1[O-] (stereo unspecified)
ED50 (Cavia porcellus [1]): 20 mg/kg
LD50 [2]: > 1000 mg/kg

COc1ccccc1OCC1SCCN1C(=O)CC(C)=O (stereo unspecified)
ED50 (Cavia porcellus [7]): 26 mg/kg
ED50 (Cavia porcellus [1]): 30 mg/kg
LD50 [2]: > 1000 mg/kg

CCOC(=O)C(C)(C)C(=O)N1CCSC1COc1ccccc1OC (stereo unspecified)
ED50 (Cavia porcellus [7]): 48 mg/kg
ED50 (Cavia porcellus [1]): 61 mg/kg
LD50 [2]: > 1000 mg/kg

COc1ccccc1OCC1SCCN1C(=O)C(C)(C)C(=O)O (stereo unspecified)
ED50 (Cavia porcellus [7]): 21 mg/kg
ED50 (Cavia porcellus [1]): 34 mg/kg
LD50 [2]: > 1000 mg/kg

COc1ccccc1OCC1SCCN1C(=O)CC(=O)NCc1ccncc1.Cl (stereo unspecified)
ED50 (Cavia porcellus [7]): 13 mg/kg
ED50 (Cavia porcellus [1]): 23 mg/kg
LD50 [2]: 707 mg/kg

Cl.O=C(O)c1ccc(OCC2SCCN2C(=O)Cn2ccnc2)cc1 (stereo unspecified)
LD50 [2]: > 1000 mg/kg
inhibition in vivo at 30 mg/kg (Cavia porcellus [4]): < 20%

COc1ccccc1SCC1SCCN1C(=O)CN1CCN(C)CC1 (stereo unspecified)
inhibition in vivo at 30 mg/kg (Cavia porcellus [4]): < 20%

COc1ccccc1OCC1SCCN1C(=O)CN1CCOCC1.Cl (stereo unspecified)
LD50 [2]: 612 mg/kg
inhibition in vivo at 30 mg/kg (Cavia porcellus [4]): < 20%

COc1ccccc1OCC1SCCN1C(=O)CC(=O)N1CCN(Cc2ccccc2)CC1.Cl (stereo unspecified)
ED50 (Cavia porcellus [1]): 41 mg/kg
LD50 [2]: 681 mg/kg

COc1ccccc1OCC1SCCN1C(=O)CN1CCN(C)CC1.Cl.Cl (stereo unspecified)
LD50 [2]: 818 mg/kg
inhibition in vivo at 30 mg/kg (Cavia porcellus [3]): < 20%

COc1ccccc1OCC1SCCN1C(=O)CN.Cl (stereo unspecified)
ED50 (Cavia porcellus [1]): 57 mg/kg
LD50 [2]: 585 mg/kg

COc1ccc2c3c1O[C@H]1[C@@H](O)C=C[C@H]4[C@@H](C2)N(C)CC[C@@]341.COc1ccc2c3c1O[C@H]1[C@@H](O)C=C[C@H]4[C@@H](C2)N(C)CC[C@@]341.O.O=P(O)(O)O.O=P(O)(O)O [CODEINE PHOSPHATE]
ED50 (Cavia porcellus [8]): 14 mg/kg
ED50 (Cavia porcellus [9]): 29 mg/kg

COc1ccc2c(c1)[C@]13CCCC[C@@H]1[C@H](C2)N(C)CC3 [DEXTROMETHORPHAN]
ED50 (Cavia porcellus [8]): 16 mg/kg
ED50 (Cavia porcellus [9]): 48 mg/kg

OCC(O)CN1CCN(c2ccccc2)CC1 (stereo unspecified) [DROPROPIZINE]
ED50 (Cavia porcellus [7]): 32 mg/kg
ED50 (Cavia porcellus [1]): 144 mg/kg

COc1ccccc1OCC1SCCN1C(=O)CSC(C)=O (stereo unspecified) [GUAISTEINE]
ED50 (Cavia porcellus [8]): 17 mg/kg
LD50 [6]: > 1000 mg/kg
ED50 (Cavia porcellus [9]): 26 mg/kg

CCOC(=O)CC(=O)N1CCSC1COc1ccccc1OC (stereo unspecified) [MOGUISTEINE]
ED50 (Cavia porcellus [7]): 11 mg/kg
ED50 (Cavia porcellus [1]): 21 mg/kg
LD50 [2]: > 1000 mg/kg
